Measurements reported in article PMC2948851 (European journal of pharmacology, 2010).
Marks after values point to notes of the source that are not given here.

Legend:
Format in all cases: cell-based
[1] = molecular target: human P2Y12 receptor R256T mutant (Homo sapiens, UniProt Q9H244, R256T); experiment: cAMP assay, CHO-K1 cells expressing R256T mutant P2Y12
[2] = molecular target: human P2Y12 receptor R256Q/R265W double mutant (Homo sapiens, UniProt Q9H244, R256Q/R265W); experiment: cAMP assay, CHO-K1 cells expressing R256Q/R265W double mutant P2Y12
Sequence of human P2Y12 receptor R256Q/R265W double mutant (Q9H244 whole entry R256Q/R265W): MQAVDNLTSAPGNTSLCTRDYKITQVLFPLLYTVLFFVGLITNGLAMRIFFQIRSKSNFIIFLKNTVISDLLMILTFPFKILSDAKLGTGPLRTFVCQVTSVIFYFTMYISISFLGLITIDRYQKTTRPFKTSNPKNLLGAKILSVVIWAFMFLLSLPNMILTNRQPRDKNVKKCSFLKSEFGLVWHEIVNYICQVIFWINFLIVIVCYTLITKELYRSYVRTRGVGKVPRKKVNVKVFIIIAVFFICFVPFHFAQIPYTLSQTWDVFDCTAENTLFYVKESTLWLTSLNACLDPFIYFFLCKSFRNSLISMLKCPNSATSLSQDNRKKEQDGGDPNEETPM

[3] = molecular target: human P2Y12 receptor wild-type (Homo sapiens, UniProt Q9H244)
Sequence of human P2Y12 receptor wild-type (Q9H244 whole entry): as the sequence (Q9H244 whole entry R256Q/R265W) above, with Q256R, W265R counted along it
Outline: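 CHO-K1 stably expressing N-terminally HA-tagged human P2Y12 (Ham's F-12, 10% FBS, 500 µg/ml hygromycin B); [3H]adenine-labelled overnight, 0.4 mM IBMX 10 min, then 20 µM forskolin with ADP (0.01–10 µM) and/or antagonist (0.001–1 µM, against 10 µM ADP) 5 min, 37°C. TCA stop; [3H]cAMP/([3H]ATP+[3H]cAMP) conversion, normalized to forskolin alone; IC50 calculated; mean ± S.E.M., n=3.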

[4] = molecular target: human P2Y12 receptor R256Q mutant (Homo sapiens, UniProt Q9H244, R256Q); experiment: cAMP assay, CHO-K1 cells expressing R256Q mutant P2Y12
Sequence of human P2Y12 receptor R256Q mutant (Q9H244 whole entry R256Q): as the sequence (Q9H244 whole entry R256Q/R265W) above, with W265R counted along it

[5] = molecular target: human P2Y12 receptor R265W mutant (Homo sapiens, UniProt Q9H244, R265W); experiment: cAMP assay, CHO-K1 cells expressing R265W mutant P2Y12
Sequence of human P2Y12 receptor R265W mutant (Q9H244 whole entry R265W): as the sequence (Q9H244 whole entry R256Q/R265W) above, with Q256R counted along it

[6] = molecular target: human P2Y12 receptor F198P mutant (Homo sapiens, UniProt Q9H244, F198P); experiment: cAMP assay, CHO-K1 cells expressing F198P mutant P2Y12
Sequence of human P2Y12 receptor F198P mutant (Q9H244 whole entry F198P): as the sequence (Q9H244 whole entry R256Q/R265W) above, with F198P, Q256R, W265R counted along it

[7] = molecular target: human P2Y12 receptor F104S mutant (Homo sapiens, UniProt Q9H244, F104S); experiment: cAMP assay, CHO-K1 cells expressing F104S mutant P2Y12
Sequence of human P2Y12 receptor F104S mutant (Q9H244 whole entry F104S): as the sequence (Q9H244 whole entry R256Q/R265W) above, with F104S, Q256R, W265R counted along it

[8] = molecular target: human P2Y12 receptor S288P mutant (Homo sapiens, UniProt Q9H244, S288P); experiment: cAMP assay, CHO-K1 cells expressing S288P mutant P2Y12
Sequence of human P2Y12 receptor S288P mutant (Q9H244 whole entry S288P): as the sequence (Q9H244 whole entry R256Q/R265W) above, with Q256R, W265R, S288P counted along it

[9] = molecular target: human P2Y12 receptor H253S mutant (Homo sapiens, UniProt Q9H244, H253S); experiment: cAMP assay, CHO-K1 cells expressing H253S mutant P2Y12
Sequence of human P2Y12 receptor H253S mutant (Q9H244 whole entry H253S): as the sequence (Q9H244 whole entry R256Q/R265W) above, with H253S, Q256R, W265R counted along it

[10] = molecular target: human P2Y12 receptor Y109S mutant (Homo sapiens, UniProt Q9H244, Y109S); experiment: cAMP assay, CHO-K1 cells expressing Y109S mutant P2Y12
Sequence of human P2Y12 receptor Y109S mutant (Q9H244 whole entry Y109S): as the sequence (Q9H244 whole entry R256Q/R265W) above, with Y109S, Q256R, W265R counted along it

[11] = CHO-K1, read-out: inhibition of cAMP at 10 μM ADP

Sequence of human P2Y12 receptor R256T mutant (Q9H244 whole entry R256T): as the sequence (Q9H244 whole entry R256Q/R265W) above, with Q256T, W265R counted along it

Q: Which results are given for CSCCNc1nc(SCCC(F)(F)F)nc2c1ncn2[C@@H]1O[C@H](COP(=O)(O)OP(=O)(O)C(Cl)(Cl)P(=O)(O)O)[C@@H](O)[C@H]1O [AR-C69931MX]?
A: AR-C69931MX concentration enough to block ADP (10 μM)-induced activation ([1]; R256T, 10 μM ADP): 100 nM; shift of AR-C69931MX concentration curve vs wild-type ([1]; R256T, in the presence of 10 μM ADP): significant left shift; shift of AR-C69931MX concentration curve vs wild-type ([2]; R256QR265W, in the presence of 10 μM ADP): leftward shift; antagonism effect of AR-C69931MX at 10 nM ([3]; wild-type, 10 nM AR-C69931MX, 10 μM ADP): did not occur; AR-C69931MX concentration required to completely inhibit 10 μM ADP-induced inhibition of cAMP ([3]; wild-type, 10 μM ADP): 1 µM; shift of AR-C69931MX concentration curve vs wild-type ([4]; R256Q, in the presence of 10 μM ADP): leftward shift; AR-C69931MX concentration enough to block ADP-induced activation ([5]; R265W, 10 μM ADP): 30 nM; shift of AR-C69931MX concentration curve vs wild-type ([5]; R265W, in the presence of 10 μM ADP, compared to R256Q and R256T): even more leftward shift

Q: With Nc1ncnc2c1ncn2[C@@H]1O[C@H](COP(=O)(O)OP(=O)(O)O)[C@@H](O)[C@H]1O [ADP, Adenosine diphosphate] as the compound, how does the IC50 [1] read?
A: 290 ± 50 nM

Q: And the “Max. inhibition by ADP (% of control)” value ([1]; R256T construct, CHO-K1, 20 μM forskolin, cAMP)?
A: 79.53 ± 4.83 (3) % of control

Q: And the IC50 [6]?
A: 150 ± 50 nM

Q: And the inhibition at 10 µM ([6]; CHO-K1, read-out: maximal inhibition of cAMP level at 10 μM ADP)?
A: ~40%

Q: What about the “Max. inhibition by ADP (% of control)” value ([6]; F198P construct, CHO-K1, 20 μM forskolin, cAMP) of the same compound?
A: 40.37 ± 10.64 ^b(3) % of control

Q: And the IC50 [2]?
A: 6460 ± 190 nM

Q: And the “Max. inhibition by ADP (% of control)” value ([2]; R256QR265W construct, CHO-K1, 20 μM forskolin, cAMP)?
A: 56.68 ± 6.32 ^a (3) % of control

Q: What about the IC50 [7] of the same compound?
A: 60 ± 10 nM

Q: And the “Max. inhibition by ADP (% of control)” value ([7]; F104S construct, CHO-K1, 20 μM forskolin, cAMP)?
A: 77.7 ± 1.12 (3) % of control

Q: And the “increase of potency of activation by ADP vs wild-type” value ([7]; F104S vs wild-type)?
A: 5 fold

Q: What about the IC50 [8] of the same compound?
A: 40 ± 10 nM

Q: And the “Max. inhibition by ADP (% of control)” value ([8]; S288P construct, CHO-K1, 20 μM forskolin, cAMP)?
A: 68.89 ± 6.24 (3) % of control

Q: And the “left shift of ADP concentration curve vs wild-type” value ([8]; S288P vs wild-type)?
A: about 4 fold

Q: And the IC50 [3]?
A: 250 ± 40 nM

Q: What about the inhibition at 10 µM ([3]; CHO-K1, read-out: cAMP inhibition at 10 μM ADP, wild-type, 10 μM ADP) of the same compound?
A: ~85%

Q: What about the “Max. inhibition by ADP (% of control)” value ([3]; Wild-type construct, CHO-K1, 20 μM forskolin, cAMP) of the same compound?
A: 85.37 ± 2.14 (3) % of control

Q: What about the IC50 [4] of the same compound?
A: 570 ± 30 nM

Q: And the “Max. inhibition by ADP (% of control)” value ([4]; R256Q construct, CHO-K1, 20 μM forskolin, cAMP)?
A: 75.32 ± 6.91 (3) % of control

Q: What about the IC50 [5] of the same compound?
A: 450 ± 210 nM

Q: And the inhibition at 10 µM [5, 11]?
A: ~60%

Q: What about the “Max. inhibition by ADP (% of control)” value ([5]; R265W construct, CHO-K1, 20 μM forskolin, cAMP) of the same compound?
A: 58.01 ± 3.08 ^a (3) % of control

Q: And the IC50 [9]?
A: 350 ± 210 nM

Q: And the inhibition at 10 µM [9, 11]?
A: ~60%

Q: What about the “Max. inhibition by ADP (% of control)” value ([9]; H253S construct, CHO-K1, 20 μM forskolin, cAMP) of the same compound?
A: 62.21 ± 1.93 (3) % of control

Q: And the IC50 [10]?
A: 170 ± 90 nM

Q: And the inhibition at 10 µM ([10]; CHO-K1, read-out: cAMP inhibition at 10 μM ADP)?
A: ~20%

Q: What about the “Max. inhibition by ADP (% of control)” value ([10]; Y109S construct, CHO-K1, 20 μM forskolin, cAMP) of the same compound?
A: 31.96 ± 0.15 ^b (3) % of control
